Source: ChEMBL document CHEMBL1128414, “Steroidal affinity labels of the estrogen receptor. 2. 17 alpha-[(Haloacetamido)alkyl]estradiols” (J Med Chem, 1995)
Calls of active or inactive are those of the source. The rule behind the calls is not given here.

Experiments:
[1] = target: T1, Estrogen receptor (Ovis aries) (UniProt P49885+Q9TU15); assay: Relative efficiency(RE) in irreversible inhibition of lamb uterine estrogen receptor relative to iodoacetamide 23
[2] = target: T1, Estrogen receptor (Ovis aries); assay: (§1) Irreversible inhibition of [3H]estradiol binding to lamb uterine estrogen receptor; format: protein assay
Method in brief: (§2)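 Lamb uterine cytosol (4 mg protein/mL, immature lamb uteri, 20 mM Tris-HCl) adjusted to pH 8.5 with NaOH, preincubated 4 h at 0 °C with 10 nM–10 µM compound or no steroid. Charcoal treatment for 30 min at 0 °C, then centrifugation. […] Specific binding is expressed as % of unexposed cytosol. IC50 is the concentration giving 50% irreversible inhibition; duplicates in two experiments.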

[3] = target: T1, Estrogen receptor (Ovis aries)
[4] = target: T1, Estrogen receptor (Ovis aries); assay: In vitro antagonist activity in estrogen regulated transcriptional activation assay; format: functional; conditions: filed as antagonist
Estrogen receptor = Estrogen receptor (Ovis aries, UniProt P49885+Q9TU15); assay: as §1; format: protein assay
Method in brief: as §2

[5] = target: T1, Estrogen receptor (Ovis aries); assay: In vitro agonist/antagonist activity in estrogen regulated transcriptional activation assay; format: functional; conditions: filed as partial agonist
[6] = target: T1, Estrogen receptor (Ovis aries); assay: In vitro agonist activity in estrogen regulated transcriptional activation assay; format: functional; conditions: filed as agonist

RE [1] | Covalent binding [2] | RAC app [3] | Hormonal activity [4] | IC50 (Estrogen receptor) [nM] | Hormonal activity [5] | Hormonal activity [6] | Structure (SMILES)
0.0019 | Active | 0.0076 | Antagonist | 9700 | – | – | C[C@]12CC[C@@H]3c4ccc(O)cc4CCC3[C@@H]1CC[C@@]2(O)CNC(=O)CBr (single isomer, unassigned)
1 | Active | 0.0084 | – | 18 | Partial agonist | – | C[C@]12CC[C@@H]3c4ccc(O)cc4CC[C@H]3[C@@H]1CC[C@@]2(O)CCCNC(=O)CI
0.011 | Active | 0.017 | – | 1600 | Partial agonist | – | C[C@]12CC[C@@H]3c4ccc(O)cc4CC[C@H]3[C@@H]1CC[C@@]2(O)CCNC(=O)CBr
– | inactive | 0.15 | – | – | – | Agonist | C[C@]12CC[C@@H]3c4ccc(O)cc4CC[C@H]3[C@@H]1CC[C@@]2(O)CCOS(C)(=O)=O
– | inactive | 0.0084 | – | – | Partial agonist | – | CC(=O)NCCC[C@]1(O)CC[C@H]2[C@@H]3CCc4cc(O)ccc4[C@H]3CC[C@@]21C
0.34 | Active | 0.019 | – | 53 | Partial agonist | – | C[C@]12CC[C@@H]3c4ccc(O)cc4CC[C@H]3[C@@H]1CC[C@@]2(O)CCCNC(=O)CBr
